From PubChem BioAssay
Kir21 block: inhibitors of mouse Kir2.1 inward-rectifier potassium channel | P35561 | HEK293-Kir2.1, FluxOR thallium flux fluorescence; active compounds read low | B-score at 10 µM | 310,000 compounds, 0.85% hits | AID 1672;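 active means fluorescence ratio B-score at or below minus 3 SD of library scores, with starting-brightness B-score within 2 SD, cut at about -4.2 in these data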;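 further: channel flux triggered by added potassium and thallium sulfate stimulus; B-score of peak minus minimum fluorescence over baseline after thallium stimulus; more negative B-score means stronger Kir2.1 block with less thallium influx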
Target sequence (P35561 whole entry, looked up): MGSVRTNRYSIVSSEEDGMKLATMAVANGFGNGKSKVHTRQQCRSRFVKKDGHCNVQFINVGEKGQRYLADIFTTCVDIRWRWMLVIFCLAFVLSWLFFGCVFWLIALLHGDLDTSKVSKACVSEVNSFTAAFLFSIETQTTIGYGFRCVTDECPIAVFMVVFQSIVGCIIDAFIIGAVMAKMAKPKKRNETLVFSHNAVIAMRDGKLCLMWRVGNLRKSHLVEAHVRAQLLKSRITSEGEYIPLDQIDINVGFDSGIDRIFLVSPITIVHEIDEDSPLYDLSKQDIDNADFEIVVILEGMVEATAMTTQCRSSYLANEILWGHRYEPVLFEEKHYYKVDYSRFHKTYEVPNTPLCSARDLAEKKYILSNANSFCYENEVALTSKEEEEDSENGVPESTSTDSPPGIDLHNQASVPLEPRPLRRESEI
RGS4 inh: human RGS4 inhibition; P49798; HEK293 M3R/RGS4 inducible, Fluo-4 calcium flux; active compounds read high; triggered by carbachol at its EC20; B-score at 10 µM; 310,000 compounds, 0.45% hits; AID 463165;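 active means B-score, a plate-corrected calcium signal, over three deviations above library mean, with baseline fluorescence within five deviations of library mean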;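 further: RGS4 expression induced by doxycycline in cells with stable M3 receptor; B-score is computed from the integrated fluorescence ratio over baseline after carbachol; higher B-score means a larger calcium signal and so more RGS4 inhibition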
MrgX1 antag: blocks BAM8-22 activation of human MrgX1 receptor; Q96LB2; B-score at 10 µM; 310,000 compounds, 1.3% hits; MRGX1-HEK293 calcium flux, Fluo-4, BAM8-22 antagonism; active compounds read low; AID 588676;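 active means calcium-response B-score plate-corrected more than 3 library SD below zero, starting fluorescence within 5 deviations, no agonist response on first addition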;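 further: peak minus trough fluorescence over baseline after final BAM8-22 challenge near maximal dose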
MrgX1 ag: activates human MrgX1 receptor signaling. Q96LB2. MrgX1-HEK293 cells, Fluo-4 calcium fluorescence, agonist mode; active compounds read high. B-score at 10 µM. 310,000 compounds, 0.44% hits. AID 588627;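 active means calcium response B-score plate-corrected fluorescence ratio at least 3 library SD, with starting fluorescence B-score inside 5 SD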
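Assay system: MrgX1-expressing HEK293 cells / Amount: fifteen thousand cells per well / Doses: test compound in the initial addition of three / Timing: cells plated overnight, dye loaded 0.5 h 37 °C, 0.5 h room temperature / Technique: kinetic calcium dye fluorescence, Fluo-4 NW / Control set: positive and negative controls per plate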
RGS4 pot: RGS4 potentiation or activation; B-score at 10 µM; HEK293 M3R/inducible RGS4, carbachol calcium flux Fluo4; active compounds read low; 310,000 compounds, 0.92% hits; AID 463111;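 active means B-score of the integrated calcium signal more than 4 SD below the library mean, with starting fluorescence not abnormally high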;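 further: negative B-score means reduced calcium response which marks RGS4 activation or potentiation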
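Test system: HEK293 cells with stable M3R and inducible RGS4; also added: carbachol at ECmax as muscarinic agonist stimulus; schedule: dye loading 30 min 37 °C, buffer rest 30 min RT; technique: kinetic calcium fluorescence imaging with Fluo4-AM dye, 2 µM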
MrgX1 allo act: human MrgX1 positive allosteric modulation, primary screen; MrgX1-HEK293, Fluo-4 calcium flux, FDSS; active compounds read high; 310,000 compounds, 0.63% hits; AID 588675; B-score at 10 µM; Q96LB2;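 active means plate-corrected calcium response at least 3 library SD above typical, normal starting fluorescence, not activating the receptor alone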;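 further: compound read alongside a low EC10 to EC30 dose of BAM8-22 agonist; peak minus trough fluorescence over baseline measured at the second addition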
Numbers stand for hits; . = inactive; / = no result given. An excerpt weighted towards active compounds, which were near 4.1% of everything screened.

SMILES	Kir21 block	RGS4 inh	MrgX1 antag	MrgX1 ag	RGS4 pot	MrgX1 allo act
O=C(NCc1ccccc1)C12CC3CC(CC(C3)C1)C2	.	.	.	.	.	.
Clc1cccc(CN2CCC(Cc3ccccc3)CC2)c1	-7.2	.	.	.	.	.
CN(C)CCCN(C(=O)c1ccc(S(=O)(=O)N(C)C2CCCCC2)cc1)c1nc2ccc(Br)cc2s1	.	.	.	.	-8.7	.
O=Cc1cc(Cl)ccc1OCCN1CCC(Cc2ccccc2)CC1	-4.8	.	.	.	.	.
O=C(O)c1cccc(Nc2ccc([N+](=O)[O-])c3nonc23)c1	.	.	.	.	.	.
CC1C(=NO)C(C)C(c2ccc(N(C)C)cc2)NC1c1ccc(N(C)C)cc1 (centres undefined)	.	.	.	.	.	13.6
CC(C(Sc1ccccc1N)c1ccccc1)[N+](=O)[O-] (centres undefined)	-7.2	.	.	.	.	.
c1ccc2c(c1)Nc1nccnc1S2	/	/	.	.	/	.
CCn1c2ccccc2c2cc(NC(=O)c3ccc(Br)o3)ccc21	.	.	-7.51	.	.	.
CCCCN(CCCC)CCCN1CC(=O)N2[C@@H](Cc3c([nH]c4ccccc34)C2(C)C)C1=O	.	.	.	.	-8.4	.
O=C(c1ccc(Cl)cc1)C1CCN(Cc2ccccc2)CC1	-9.5	.	.	.	.	.
C#CCOCCOCCOCCNc1nc(N2CCN(C(=O)[C@H]([C@@H](C)CC)n3cc(CCCCN)nn3)CC2)nc(N2CCN(C(=O)[C@H](CCCCN)n3cc(CCCC)nn3)CC2)n1	/	/	.	.	/	.
Oc1ccc(N=C/C=C/c2ccc(Br)cc2)cc1-c1nc2ccccc2s1	.	6.2	.	.	.	.
Cc1ccc(S(=O)(=O)Nc2ccc(C(=O)N3CCCC3)cc2)cc1	.	.	.	.	.	.
Cc1cc(C)cc(OCCNC(=O)C(C)N2C(=O)c3ccccc3C2=O)c1 (centres undefined)	.	.	.	.	.	.
CCOc1ccc2[nH]c(=O)c(CN(Cc3nnnn3Cc3ccco3)C3CCCCC3)cc2c1	.	.	.	26.6	.	.
COc1cc2ncc(S(=O)(=O)c3ccccc3)c(N3CCCC(C)C3)c2cc1OC (centres undefined)	.	.	.	.	-7.3	.
O=C1c2ccccc2CC1(Cc1ccccc1)Cc1ccccc1	.	.	.	.	-7.1	.
CCOc1cc(NC(=S)NCCCN2CCOCC2)c(OCC)cc1NC(=O)c1ccccc1C	.	.	.	.	.	.
CN(Cc1ccccc1F)C(=O)c1sccc1-c1ccccc1	-12	.	.	.	.	.
Cc1nc(N2CCC(C)CC2)c(C#N)c(C)c1[N+](=O)[O-]	.	.	.	.	.	.
Cc1cc(C)c2sc(N(CCCN(C)C)C(=O)c3ccc(S(=O)(=O)N(C)C4CCCCC4)cc3)nc2c1	.	.	.	.	-8	.
CN(C)S(=O)(=O)c1cccc(NC(=O)C2Cc3ccccc3CN2C(=O)c2ccccc2)c1 (centres undefined)	.	.	.	.	.	.
CCn1c(SCC(=O)Nc2ccc3c(c2)oc2ccccc23)nnc1-c1ccc(N)cc1	.	8	.	.	.	.
Nc1nc2n(n1)C1(CCCCC1)C1=C(CCCC1)N2	.	.	.	.	.	.
SMILES	Kir21 block	RGS4 inh	MrgX1 antag	MrgX1 ag	RGS4 pot	MrgX1 allo act
COc1ccc(CCNCC(O)COc2cccc(Br)c2)cc1 (centres undefined)	-8.74	.	.	.	.	.
O=S(=O)(c1ccc(F)cc1)c1snnc1-c1ccccc1	-15	.	.	.	.	.
CN(CCO)c1nc2c(c(=O)n(Cc3ccc(Cl)cc3)c(=O)n2C)n1C	.	.	.	.	.	.
COc1ccccc1N1CCN(/N=C/c2cc(Br)ccc2F)CC1	.	.	.	.	.	.
CN(CC1COc2ccccc2O1)C(=S)Nc1ccccc1F (centres undefined)	.	.	.	.	.	.
Cc1cc(C)c(OCCCCN2CCC(C)CC2)c(Br)c1	-5.51	.	.	.	.	.
